SENP1 inh: SENP1 (human) catalytic domain inhibition. Q9P0U3. recombinant SENP1 catalytic domain, CyPet-SUMO1-YPet FRET cleavage. inhibition, % at 10 µM. actives 0.21% (n = 360,000);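 active = inhibition at least 30% at 10 µM, raw YFP signal under a set limit, fluorescence ratio 0.5 to 1.5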
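Test system: human SENP1 catalytic domain; medium: Tris pH 8 buffer plus EDTA, NaCl, BME, BSA, NP40, catalase; incubation: 50 min reaction at room temperature; technique: FRET, CFP and YFP emission; controls: no-enzyme low control and enzyme-plus-DMSO high control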
SENP8 block-1: blocks the human protease SENP8 | Q96LD8 | purified SENP8, Z-RLRGG-aminoluciferin cleavage, luminescence | inhibition, % at 10 µM | actives 1.2% (n = 330,000); in the data active = inhibition above about 50%
Platelet DG rel: modulates dense granule release in human platelets; human platelet-rich plasma, SFLLRN dense granule ATP release, luminescence; inhibition, %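 (compounds screened at 7.5 µM in platelet-rich plasma)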; actives 0.22% (n = 300,000);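 active = mean replicate score, as percent of positive control, at or above 50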
SENP8 block-2: inhibitors of human SENP8 protease. Q96LD8. recombinant SENP8, Nedd8 substrate fluorescence. inhibition, % at 20 µM. actives 0.64% (n = 360,000). AID 602440; in the data active = inhibition mostly above about 40%, no sharp cut-off; inactive = mostly below about 27%
SENP6 inh: inhibitors of human SENP6 protease; Recombinant SENP6 catalytic domain, aminoluciferin luminescence; actives 1.8% (n = 330,000); inhibition, % at 10 µM;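 active = inhibition above about 50% at the single tested dose, limit read from the data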
Target sequence (Q9GZR1 628-1112 limits assumed): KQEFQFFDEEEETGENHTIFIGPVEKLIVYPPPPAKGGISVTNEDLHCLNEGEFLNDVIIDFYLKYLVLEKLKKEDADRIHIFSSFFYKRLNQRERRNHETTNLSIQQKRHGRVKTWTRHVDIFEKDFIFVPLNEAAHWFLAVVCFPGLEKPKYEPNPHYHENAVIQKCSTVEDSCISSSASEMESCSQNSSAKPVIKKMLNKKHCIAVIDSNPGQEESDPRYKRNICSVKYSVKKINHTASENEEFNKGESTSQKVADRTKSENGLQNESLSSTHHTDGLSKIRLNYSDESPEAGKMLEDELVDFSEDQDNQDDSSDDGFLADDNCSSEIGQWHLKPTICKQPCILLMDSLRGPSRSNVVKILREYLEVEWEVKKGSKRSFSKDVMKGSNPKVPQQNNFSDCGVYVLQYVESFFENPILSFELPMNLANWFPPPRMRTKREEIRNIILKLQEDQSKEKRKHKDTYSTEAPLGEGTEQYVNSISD
SENP7 block: SENP7 protease inhibition. inhibition, % at 5 µM. recombinant SENP7, Z-RLRGG-aminoluciferin luminescence, 40 min. actives 1.5% (n = 330,000);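 active = inhibition above about 50% at the single test dose, limit read from the data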
SENP8 confirm: confirmation of human SENP8 protease inhibitors. shares compounds with SENP7 block. actives 40% (n = 6,200). Recombinant SENP8, Z-RLRGG-aminoluciferin luminescence, 60 min. inhibition, % at 12.5 µM;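 active = mean inhibition across replicates above about 50%, limit read from the data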
SENP6 conf: confirmation of human SENP6 protease inhibitors. shares compounds with SENP7 block. recombinant SENP6, Z-RLRGG-aminoluciferin luminescence. inhibition, % at 12.5 µM. actives 58% (n = 6,200). AID 488915
SENP7 confirm: confirmation of human SENP7 protease inhibitors | shares compounds with SENP7 block | recombinant SENP7, Z-RLRGG-aminoluciferin luminescence, 40 min | inhibition, % at 12.5 µM | actives 69% (n = 6,200) | AID 488917
Casp3 SENP sel: caspase-3 inhibition (SENP selectivity assay) | shares compounds with SENP7 block | purified caspase-3, Z-DEVD-aminoluciferin luminescence, 60 min | inhibition, % at 12.5 µM | actives 60% (n = 6,200) | AID 488918;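 active = mean inhibition above about 50%, limit read from the data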
Luc interf: interferes with luciferase luminescence in SENP counter-screen. shares compounds with SENP7 block. inhibition, % at 12.5 µM. actives 39% (n = 6,200). AID 488919. Pre-incubated SENP8/Z-RLRGG-aminoluciferin, luciferase luminescence interference;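 active = mean inhibition above about 50% when retested at one dose, limit read from the data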
Hits are given with their value; - = inactive; . = no result given. Hits are enriched below; roughly 2.6% of the tested compounds scored in any of these assays.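 The calls were made as follows, unless noted: active = mean inhibition above about 50% in the one-dose retest (limit read from the data); inactive = the rest.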

SMILES | SENP1 inh | SENP8 block-1 | Platelet DG rel | SENP8 block-2 | SENP6 inh | SENP7 block | SENP8 confirm | SENP6 conf | SENP7 confirm | Casp3 SENP sel | Luc interf
O=C(Cc1ccccc1)Nc1ccc(N2CCCCC2)cc1 | - | 54 | - | - | - | 64 | - | - | 77 | 73 | -
O=C1c2ccccc2C(=O)N1CCOc1ccccc1Cl | - | - | - | - | 51 | 59 | - | - | 78 | - | 56
COc1cc(NC(C)CCCN)c2ncccc2c1Oc1ccccc1 (centres undefined) | - | - | - | - | 74.1 | - | - | - | - | - | -
Cc1[nH]n(C(N)=S)c(=O)c1N=Nc1cccc(Cl)c1 | - | 89.2 | - | - | 91.2 | 71.7 | - | - | - | - | -
CC(=O)Nc1ccc(N(CC(=O)NCC2CCCO2)C(=O)CCC(=O)Nc2cc(C)on2)cc1 (centres undefined) | - | - | - | - | - | - | . | . | . | . | .
Cc1c(C(=O)N2CCN(S(=O)(=O)c3cccs3)CC2)oc2ccc(F)cc12 | - | - | . | - | - | - | . | . | . | . | .
O=C(CSc1cn(CCNC(=O)c2ccc3ccccc3c2)c2ccccc12)NCc1ccco1 | - | - | - | - | - | - | . | . | . | . | .
Cc1ccc2nc(-c3cccc(N)c3)oc2c1 | - | 95.5 | - | - | 95.3 | 97.7 | - | 97.0 | 102.1 | 95.3 | 94.1
O=C(Nc1ccc(Cl)cn1)c1ccc2c(Cl)c3c(nc2c1)CCC3 | - | - | - | - | - | 71 | - | - | - | - | -
c1ccc(-c2ccccc2-c2nc(-c3cccnc3)no2)cc1 | - | - | . | - | - | - | . | . | . | . | .
CC(C)CCn1c(NCCN(C)C)nc2c1c(=O)[nH]c(=O)n2C | - | - | - | - | - | - | . | . | . | . | .
COc1cc(C)ccc1S(=O)(=O)NC(=O)Cn1nnc(COc2ccc3c(c2)CCCC3)c1C | - | . | . | - | . | . | . | . | . | . | .
COc1cccc(C(=O)Nc2cccc(NC(=O)c3ccccc3Cl)c2)c1 | - | - | - | - | - | - | . | . | . | . | .
CC(=O)N1CCc2cc([N+](=O)[O-])ccc21 | - | . | . | - | . | . | . | . | . | . | .
CC1CCCC(C)N1C(=O)c1ccc(S(=O)(=O)N2CCCC2)cc1 (centres undefined) | - | - | . | - | - | - | . | . | . | . | .
CCc1ccc2oc(-c3cccc(N)c3)nc2c1 | - | 95.3 | - | - | 95.6 | 98.1 | - | 97.5 | 101.7 | 93.5 | 95.8
Oc1c(C=Nc2cccnc2)sc2ccccc12 | - | 58 | - | - | 78 | - | - | 73 | 95 | 81 | 75
Cc1cnc(NC(=O)c2cccs2)s1 | - | - | - | - | 68.9 | 57.2 | 62.2 | 59.9 | 85.7 | 83.8 | -
Cc1ccc(C(=O)CSc2ncnc3ccccc23)o1 | - | - | - | - | - | - | . | . | . | . | .
Cc1ccc(C(=O)O/N=C(\N)c2cccc([N+](=O)[O-])c2)cc1 | - | - | - | - | - | - | . | . | . | . | .
Cc1ccc(C(C(=O)NC2CCCC2)N(C(=O)c2csnn2)C2CC2)cc1 (centres undefined) | - | - | - | - | - | - | . | . | . | . | .
COC(=O)c1cc(OC)c(OC)cc1NC(=O)c1cccc(C)c1 | - | - | - | - | - | - | . | . | . | . | .
Cc1nn2cc(-c3ccccc3)nc2[nH]c1=O | - | - | - | - | 72.5 | - | 65.8 | 61.2 | 88.6 | 88.9 | -
O=C(CCS(=O)(=O)c1ccccc1)Nc1ncc([N+](=O)[O-])s1 | - | - | - | - | - | - | . | . | . | . | .
Cc1cccc(N/C=C/C(=O)c2ccc(Cl)cc2)c1 | - | 66 | - | - | 73 | 89 | - | - | - | - | -
COc1ccc(CNC(=O)C[C@H]2C(=O)N(C3CCCCC3)C[C@@H]2Cc2ccccc2)cc1 | - | - | - | - | - | - | . | . | . | . | .

Compound activity as filed in PubChem.
